Test results: ChEMBL document CHEMBL1124015, “Methods for drug discovery: development of potent, selective, orally effective cholecystokinin antagonists” (J Med Chem, 1988)
pIC50: −log10 of the molar value.

Tests used:
[1] = molecular target: T1, Cholecystokinin receptor type A (Rattus norvegicus, UniProt P30551); experiment: Half-maximal inhibition of [125I]CCK-8 binding to cholecystokinin receptor from rat pancreatic tissue
T1 sequence (P30551 whole entry): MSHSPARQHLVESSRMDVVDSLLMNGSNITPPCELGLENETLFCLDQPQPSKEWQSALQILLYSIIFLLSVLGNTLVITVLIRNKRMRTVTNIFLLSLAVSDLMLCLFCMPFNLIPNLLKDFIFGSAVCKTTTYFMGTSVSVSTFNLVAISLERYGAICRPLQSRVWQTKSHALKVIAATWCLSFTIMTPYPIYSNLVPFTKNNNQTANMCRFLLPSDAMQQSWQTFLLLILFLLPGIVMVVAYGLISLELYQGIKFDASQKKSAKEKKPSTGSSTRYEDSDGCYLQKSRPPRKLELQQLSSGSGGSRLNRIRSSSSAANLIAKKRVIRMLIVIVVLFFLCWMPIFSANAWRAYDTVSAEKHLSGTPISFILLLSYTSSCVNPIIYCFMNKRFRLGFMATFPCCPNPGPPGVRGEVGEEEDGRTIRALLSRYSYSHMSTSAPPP

[2] = molecular target: T1, Cholecystokinin receptor type A; experiment: Half-maximal inhibition of [125I]CCK-33 binding to cholecystokinin A receptor from rat pancreatic tissue
Mus musculus = experiment: Ability to antagonize CCK-8 inhibition of charcoal meal gastric emptying in mice, after oral administration; format: functional; details: Stomach
Procedure, shortened: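 Mice dosed orally with test compound at one or more dose levels (N ≥ 10/dose) 1 h before CCK-8 (80 μg/kg, sc). CCK-8 given 5 min before a charcoal meal. Gastric emptying measured 5 min after the meal.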

[3] = molecular target: GABA-A receptor; anion channel; experiment: Inhibition of [3H]flunitrazepam binding to GABA-A benzodiazepine receptor of guinea brain; set-up: species or system Cavia porcellus
[4] = Ratio of IC50 CCK(pancreas)/ IC50BZD (brain); format: functional
[5] = molecular target: GABA-A receptor; anion channel; experiment: Inhibition of [3H]diazepam binding to GABA-A benzodiazepine receptor of rat brain
[6] = Ratio of IC50 CCK (pancreas)/ IC50 BZD (brain); format: functional

SMILES | pIC50 [2] | other results
CN1C(=O)C(N)N=C(c2ccccc2F)c2ccccc21 (configuration not stated) | – | pIC50 [1]: 4.24
CN1C(=O)[C@H](NC(=O)C2CCCCC2)N=C(c2ccccc2)c2ccccc21 | – | pIC50 [1]: < 5.00
Cc1ccc(C(=O)NC2N=C(c3ccccc3F)c3ccccc3NC2=O)cc1 (configuration not stated) | 7.68 | –
O=C(NC1N=C(c2ccccc2F)c2ccccc2NC1=O)c1cc2ccccc2[nH]1 (configuration not stated) | 8.68 | –
CC(C)(C)OC(=O)N[C@H](Cc1c[nH]c2ccccc12)C(=O)NC1N=C(c2ccccc2)c2ccccc2NC1=O (some centres not stated) | 5.22 | –
CC(C)(C)OC(=O)N[C@H](Cc1ccccc1)C(=O)NC1N=C(c2ccccc2)c2ccccc2NC1=O (some centres not stated) | 5.57 | –
CN1C(=O)[C@H](NC(=O)c2cc3ccccc3[nH]2)N=C(c2ccccc2)c2ccccc21 | – | ED50 (Mus musculus): 0.4 mg/kg
N[C@H](Cc1ccccc1)C(=O)NC1N=C(c2ccccc2)c2ccccc2NC1=O (some centres not stated) | 5.51 | –
CCCc1ccc(C(=O)NC2N=C(c3ccccc3)c3ccccc3NC2=O)cc1 (configuration not stated) | 5.44 | –
O=C1Nc2ccccc2C(c2ccccc2F)=NC1NC(=O)C(O)c1ccccc1 (configuration not stated) | 4.00 | –
O=C(NC1N=C(c2ccccc2F)c2ccccc2NC1=O)c1c(F)c(F)c(F)c(F)c1F (configuration not stated) | < 5.00 | –
O=C(NC1N=C(c2ccccc2F)c2ccccc2NC1=O)c1ccc([N+](=O)[O-])cc1 (configuration not stated) | 6.96 | –
CN(C)c1ccc(C(=O)NC2N=C(c3ccccc3F)c3ccccc3NC2=O)cc1 (configuration not stated) | 6.57 | –
CN1C(=O)C(NC(=O)c2ccc(Cl)cc2)N=C(c2ccccc2F)c2ccccc21 (configuration not stated) | 8.64 | ED50 (Mus musculus): 0.2 mg/kg
O=C(NC1N=C(c2ccccc2)c2ccccc2NC1=O)c1ccc(Cl)c(Cl)c1 (configuration not stated) | 7.54 | –
O=C(NC1N=C(c2ccccc2F)c2ccccc2NC1=O)c1ccsc1 (configuration not stated) | 6.82 | –
CN1C(=O)C(NC(=O)c2ccc(Cl)cc2N)N=C(c2ccccc2)c2ccccc21 (configuration not stated) | – | pIC50 [1]: 8.05
CN1C(=O)[C@@H](NC(=O)c2cc3ccccc3[nH]2)N=C(c2ccccc2F)c2ccccc21 | 8.22 | –
O=C(NC1N=C(c2ccccc2)c2ccccc2NC1=O)c1cccc(Cl)c1 (configuration not stated) | 7.09 | –
CN1C(=O)C(N(C)C(=O)c2ccccc2Cl)N=C(c2ccccc2)c2ccccc21 (configuration not stated) | 4.24 | –
CC1(C(=O)NC2N=C(c3ccccc3F)c3ccccc3NC2=O)C=Cc2ccccc21 (configuration not stated) | 7.66 | –

SMILES | pIC50 [2] | other results
O=C(NC1N=C(c2ccccc2F)c2ccccc2NC1=O)c1cc2cc(Cl)ccc2[nH]1 (configuration not stated) | 7.15 | –
N#Cc1ccc(C(=O)NC2N=C(c3ccccc3)c3ccccc3NC2=O)cc1 (configuration not stated) | 6.14 | –
CN1C(=O)[C@H](NC(=O)c2ccc(Br)cc2)N=C(c2ccccc2)c2ccccc21 | – | pIC50 [3]: 4.82; Ratio [4]: 0.05
CN1C(=O)[C@@H](NC(=O)[C@H](N)Cc2ccccc2)N=C(c2ccccc2)c2ccccc21 | 5.72 | –
CN1C(=O)[C@@H](NC(=O)c2ccc(C(F)(F)F)cc2)N=C(c2ccccc2F)c2ccccc21 | 7.96 | –
O=C(NC1N=C(c2ccccc2)c2ccccc2NC1=O)c1ccc(Cl)cc1 (configuration not stated) | 7.39 | –
CCCCCc1ccc(C(=O)N[C@H]2N=C(c3ccccc3F)c3ccccc3N(C)C2=O)cc1 | 6.16 | –
O=C(NC1N=C(c2ccccc2)c2ccccc2NC1=O)c1ccc(C(F)(F)F)cc1 (configuration not stated) | 6.62 | –
CN1C(=O)[C@@H](N)N=C(c2ccccc2)c2ccccc21 | – | pIC50 [3]: < 4.00
O=C(NC1N=C(c2ccccc2F)c2ccccc2NC1=O)c1cc2cc(O)ccc2[nH]1 (configuration not stated) | 7.15 | –
CN1C(=O)C(NC(=O)c2ccc(C(C)(C)C)cc2)N=C(c2ccccc2F)c2ccccc21 (configuration not stated) | 7.00 | –
O=C(NC1N=C(c2ccccc2F)c2ccccc2NC1=O)c1ccc(Cl)cc1 (configuration not stated) | 8.22 | ED50 (Mus musculus): 1.4 mg/kg
CN1C(=O)C(NC(=O)c2ccc(Cl)cc2)[N+]([O-])=C(c2ccccc2F)c2ccccc21 (configuration not stated) | 7.18 | –
CC(=O)NC1N=C(c2ccccc2F)c2ccccc2NC1=O (configuration not stated) | 4.40 | –
O=C1CN=C(c2ccccc2Cl)c2cc([N+](=O)[O-])ccc2N1 [CLONAZEPAM] | < 4.00 | Ratio [4]: >58000
O=C(NC1N=C(c2ccccc2)c2ccccc2NC1=O)c1ccc(F)cc1 (configuration not stated) | 6.32 | –
COc1ccc(C(=O)NC2N=C(c3ccccc3F)c3ccccc3NC2=O)cc1 (configuration not stated) | 7.02 | –
CN1C(=O)[C@@H](NC(=O)c2ccc(Br)cc2)N=C(c2ccccc2F)c2ccccc21 | 9.10 | –
CSc1ccc(C(=O)NC2N=C(c3ccccc3)c3ccccc3NC2=O)cc1 (configuration not stated) | 6.66 | –
CN1C(=O)C(NC(=O)c2ccccc2Cl)N=C(c2ccccc2)c2ccccc21 (configuration not stated) | 5.47 | –
O=C(O)CN1C(=O)C(NC(=O)c2cc3ccccc3[nH]2)N=C(c2ccccc2F)c2ccccc21 (configuration not stated) | 8.82 | –

SMILES | pIC50 [2] | other results
NC1N=C(c2ccccc2)c2ccccc2NC1=O (configuration not stated) | < 4.00 | –
CCOC(=O)CN1C(=O)C(NC=O)N=C(c2ccccc2)c2ccccc21 (configuration not stated) | – | pIC50 [1]: < 4.00
O=C1Nc2ccccc2C(c2ccccc2)=NC1NCCc1c[nH]c2ccccc12 (configuration not stated) | 5.52 | –
CN1C(=O)C(NC(=O)c2ccc(C(F)(F)F)cc2)N=C(c2ccccc2F)c2ccccc21 (configuration not stated) | 7.70 | –
CN1C(=O)CN=C(c2ccccc2)c2ccccc21 | 4.61 | pIC50 [5]: 7.19; Ratio [4]: 378
COc1ccc2[nH]c(C(=O)NC3N=C(c4ccccc4F)c4ccccc4NC3=O)cc2c1 (configuration not stated) | 6.70 | –
CN1C(=O)[C@@H](NC(=O)c2ccc(Br)cc2)N=C(c2ccccc2)c2ccccc21 | 8.54 | pIC50 [3]: < 4.00; Ratio [4]: <1e-05; ED50 (Mus musculus): 0.4 mg/kg
O=C(NC1N=C(c2ccccc2)c2ccccc2NC1=O)c1ccc(O)cc1 (configuration not stated) | 5.74 | –
O=C(NC1N=C(c2ccccc2F)c2ccccc2NC1=O)c1cc2ccccc2o1 (configuration not stated) | 8.05 | –
CN1C(=O)C(NC(=O)c2cc3ccccc3[nH]2)N=C(c2ccccc2)c2ccccc21 (configuration not stated) | – | ED50 (Mus musculus): 0.08 mg/kg
O=C(O)CN1C(=O)C(NC(=O)c2cc3ccccc3[nH]2)N=C(c2ccccc2)c2ccccc21 (configuration not stated) | 8.85 | ED50 (Mus musculus): 0.5 mg/kg
CCCCCc1ccc(C(=O)NC2N=C(c3ccccc3)c3ccccc3NC2=O)cc1 (configuration not stated) | 4.57 | –
O=C(NC1N=C(c2ccccc2F)c2ccccc2N(C(=O)c2ccc(Cl)cc2)C1=O)c1ccc(Cl)cc1 (configuration not stated) | 7.74 | –
CN1C(=O)[C@@H](NC(=O)/C=C/c2ccccc2)N=C(c2ccccc2)c2ccccc21 | – | pIC50 [1]: 9.52
CCOC(=O)CN1C(=O)C(NC(=O)c2ccccc2Cl)N=C(c2ccccc2F)c2ccccc21 (configuration not stated) | – | pIC50 [1]: < 4.52
CN1C(=O)[C@H](N)N=C(c2ccccc2)c2ccccc21 | < 4.00 | pIC50 [3]: 5.07; Ratio [4]: >11
O=C(NC1N=C(c2ccccc2)c2ccccc2NC1=O)c1ccc2ccccc2c1 (configuration not stated) | 7.70 | –
CN1C(=O)C(NC(=O)[C@@H](Cc2ccccc2)NC(=O)OC(C)(C)C)N=C(c2ccccc2)c2ccccc21 (some centres not stated) | 6.15 | –
CN1C(=O)[C@@H](NC(=O)c2cc3ccccc3[nH]2)N=C(c2ccccc2)c2ccccc21 [DEVAZEPIDE] | – | ED50 (Mus musculus): 0.04 mg/kg
CN1C(=O)C(NC(=O)[C@H](Cc2ccccc2)NC(=O)OC(C)(C)C)N=C(c2ccccc2F)c2ccccc21 (some centres not stated) | – | pIC50 [1]: 6.47
O=C(NC1N=C(c2ccccc2)c2ccccc2NC1=O)c1cc2ccccc2[nH]1 (configuration not stated) | 8.33 | Ratio [6]: <4.7e-05; pIC50 [5]: < 4.00; ED50 (Mus musculus): 0.4 mg/kg

SMILES | pIC50 [2] | other results
Cn1c(C(=O)NC2N=C(c3ccccc3F)c3ccccc3NC2=O)cc2ccccc21 (configuration not stated) | 8.33 | –
O=C(NC1N=C(c2ccccc2)c2ccccc2NC1=O)c1cnccn1 (configuration not stated) | < 5.00 | –
O=C(/C=C/c1ccccc1)NC1N=C(c2ccccc2F)c2ccccc2NC1=O (configuration not stated) | 7.96 | –
CN1C(=O)CN=C(c2ccccc2F)c2ccccc21 [RO-054520] | 4.38 | pIC50 [5]: 7.62; Ratio [4]: 1750
CN1C(=O)[C@@H](NC(=O)c2ccc(I)cc2)N=C(c2ccccc2F)c2ccccc21 | 9.10 | –
O=C(Cc1cccc2sccc12)NC1N=C(c2ccccc2F)c2ccccc2NC1=O (configuration not stated) | 6.00 | –
CN(C(=O)c1cc2ccccc2[nH]1)C1N=C(c2ccccc2)c2ccccc2NC1=O (configuration not stated) | 4.89 | –
O=C(O)CN1C(=O)C(NC(=O)c2ccc(Cl)cc2)N=C(c2ccccc2F)c2ccccc21 (configuration not stated) | 7.49 | –
O=C1Nc2ccccc2C(c2ccccc2F)=NC1NCc1cc2ccccc2[nH]1 (configuration not stated) | 7.06 | –
CN1C(=O)[C@H](NC(=O)[C@H](N)Cc2ccccc2)N=C(c2ccccc2)c2ccccc21 | 4.00 | –
CN1C(=O)C(NC(=O)c2cc3ccccc3n2C)N=C(c2ccccc2)c2ccccc21 (configuration not stated) | 8.85 | pIC50 [3]: < 4.00; ED50 (Mus musculus): 1.9 mg/kg
O=C(NC1N=C(c2ccccc2)c2ccccc2NC1=O)c1ccccc1Cl (configuration not stated) | 5.12 | –
CN1C(=O)C(NC(=O)c2cccc(I)c2)N=C(c2ccccc2F)c2ccccc21 (configuration not stated) | 9.12 | –
CCCCCc1ccc(C(=O)NC2N=C(c3ccccc3F)c3ccccc3N(C)C2=O)cc1 (configuration not stated) | 5.96 | –
CC(C)CCC(=O)N[C@H]1N=C(c2ccccc2)c2ccccc2N(C)C1=O | – | pIC50 [1]: 6.11
O=C(NC1N=C(c2ccccc2F)c2ccccc2NC1=O)c1ccc[nH]1 (configuration not stated) | 6.96 | –
O=C(NC1N=C(c2ccccc2F)c2ccccc2NC1=O)c1cc2cc(Br)ccc2[nH]1 (configuration not stated) | 6.92 | –
CN1C(=O)C(NC(=O)c2cc3ccccc3[nH]2)N=C(c2ccccc2F)c2ccccc21 (configuration not stated) | 8.85 | –
CCOC(=O)CN1C(=O)C(NC(=O)c2ccc(Cl)cc2)N=C(c2ccccc2F)c2ccccc21 (configuration not stated) | 6.96 | –
NC1N=C(c2ccccc2F)c2ccccc2NC1=O (configuration not stated) | < 4.00 | –
